Experiments:
[1] = target: T1, Cholecystokinin receptor (Rattus norvegicus, UniProt P30551+P30553); format: protein assay
T1 sequence (P30551 whole entry): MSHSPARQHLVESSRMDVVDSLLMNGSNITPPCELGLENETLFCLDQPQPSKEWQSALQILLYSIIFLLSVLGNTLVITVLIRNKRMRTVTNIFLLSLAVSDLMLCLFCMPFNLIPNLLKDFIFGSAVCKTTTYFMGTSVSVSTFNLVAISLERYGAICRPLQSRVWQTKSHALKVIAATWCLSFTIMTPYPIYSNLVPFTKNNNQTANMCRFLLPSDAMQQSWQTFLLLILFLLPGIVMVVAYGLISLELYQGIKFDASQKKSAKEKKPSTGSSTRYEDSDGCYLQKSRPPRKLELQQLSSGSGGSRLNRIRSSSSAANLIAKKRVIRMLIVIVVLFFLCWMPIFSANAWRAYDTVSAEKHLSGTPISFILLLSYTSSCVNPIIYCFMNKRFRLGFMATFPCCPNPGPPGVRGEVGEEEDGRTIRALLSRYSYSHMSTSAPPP
T1 sequence (P30553 whole entry): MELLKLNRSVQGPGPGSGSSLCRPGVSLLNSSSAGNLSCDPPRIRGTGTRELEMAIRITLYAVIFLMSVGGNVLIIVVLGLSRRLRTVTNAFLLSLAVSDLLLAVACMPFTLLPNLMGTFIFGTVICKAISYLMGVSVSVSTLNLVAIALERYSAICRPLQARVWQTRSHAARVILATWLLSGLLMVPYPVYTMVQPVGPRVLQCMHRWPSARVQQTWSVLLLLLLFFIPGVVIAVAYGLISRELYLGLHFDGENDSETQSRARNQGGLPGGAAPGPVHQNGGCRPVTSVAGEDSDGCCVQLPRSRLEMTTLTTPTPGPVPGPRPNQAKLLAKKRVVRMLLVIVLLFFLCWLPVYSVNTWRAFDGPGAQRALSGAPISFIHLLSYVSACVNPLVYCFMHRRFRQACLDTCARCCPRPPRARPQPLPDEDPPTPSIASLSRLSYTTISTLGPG

[2] = system: Mus musculus; test: In vivo activity on the basis of the ability to antagonize CCK-8 inhibition of charcoal meal gastric emptying in mice after intraperitoneal administration; format: functional; conditions: Stomach, ip
In short: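 Mice dosed intraperitoneally 1 h before CCK-8 (80 μg/kg, sc), N ≥ 10/dose. A charcoal meal was given 5 min after CCK-8 and gastric emptying was measured 5 min later. ED50 was derived by regression from at least three dose levels.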

[3] = system: Mus musculus; test: In vivo activity on the basis of the ability to antagonize CCK-8 inhibition of charcoal meal gastric emptying in mice after oral administration; format: functional; conditions: Stomach
In short: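 Oral dosing of mice (N ≥ 10/dose) 1 h before sc CCK-8 at 80 μg/kg. The charcoal meal followed CCK-8 by 5 min, with gastric emptying scored 5 min after that. ED50 was obtained by regression analysis using at least three dose levels.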

[4] = target: GABA-A receptor; anion channel; test: Displacement of [3H]diazepam from rat brain GABA-A benzodiazepine receptor
[5] = species on record: Rattus norvegicus; test: Selectivity of binding to pancreatic CCK and brain benzodiazepine receptors, ratio of IC50
[6] = target: GABA-A receptor; anion channel; test: Displacement of [3H]flunitrazepam from GABA-A benzodiazepine receptor of guinea pig brain; set-up: species or system Cavia porcellus

Row | Structure (SMILES) | IC50 [1] [µM] | also measured
1 | CN1C(=O)[C@@H](Cc2cn(C)c3ccccc23)N(C(=O)c2ccc(Cl)cc2)C(c2ccccc2F)c2ccccc21 (stereo partly drawn) | > 100 | 
2 | O=C1Nc2ccccc2C(c2ccccc2F)=NC1C[C@@H]1CNc2ccccc21 (stereo partly drawn) | 11 | 
3 | O=C1Nc2ccccc2C(c2ccccc2F)=N[C@H]1Cc1c[nH]c2ccccc12 | 10.6 | 
4 | CN1C(=O)/C(=C\c2ccsc2)N=C(c2ccccc2)c2ccccc21 | 25 | 
5 | CN1C(=O)[C@@H](Cc2cn(C)c3ccccc23)N=C(c2ccccc2F)c2ccccc21 | 0.36 | ED50 [2]: 18 mg/kg; ED50 [3]: 39 mg/kg
6 | O=C1Nc2ccc(Cl)cc2C(c2ccccc2)=NC1Cc1cccc2ccccc12 (stereo not drawn) | 23 | 
7 | O=C1Nc2ccccc2C(c2ccccc2F)=NC1Cc1ccsc1 (stereo not drawn) | 33 | 
8 | O=C1Nc2ccccc2C1C[C@H]1N=C(c2ccccc2)c2cc(Cl)ccc2NC1=O (stereo partly drawn) | 24 | 
9 | CC(C)CC(N)C(=O)N1CC(CC2N=C(c3ccccc3)c3ccccc3NC2=O)c2ccccc21.Cl (stereo not drawn) | 6.6 | 
10 | O=C1CN=C(c2ccccc2Cl)c2cc([N+](=O)[O-])ccc2N1 [CLONAZEPAM] | > 100 | IC50 [4]: 0.0017 µM; Ratio [5]: > 58000
11 | O=C1[C@@H](Cc2c[nH]c3ccccc23)N=C(c2ccccc2)c2cc(Cl)ccc2N1Cc1ccccc1 | > 100 | 
12 | Cc1nnc2n1-c1ccccc1C(c1ccccc1F)=N[C@@H]2Cc1c[nH]c2ccccc12 | 1.2 | IC50 [6]: 0.8 µM; ED50 [3]: 76 mg/kg; Ratio [5]: 1.5
13 | O=C1Nc2ccccc2C(c2ccccc2)=NC1C[C@H]1CNc2ccccc21 (stereo partly drawn) | 21 | 
14 | CN1C(=O)CN=C(c2ccccc2F)c2cc([N+](=O)[O-])ccc21 [FLUNITRAZEPAM] |  | IC50 [4]: 0.0017 µM
15 | O=C1Nc2ccc(Cl)cc2C(c2ccccc2)N[C@@H]1Cc1c[nH]c2ccccc12 (stereo partly drawn) | 12 | 
16 | O=C(O)CN1C(=O)[C@@H](Cc2c[nH]c3ccccc23)N=C(c2ccccc2F)c2ccccc21 | 0.3 | IC50 [4]: > 100 µM; ED50 [3]: 42 mg/kg; Ratio [5]: < 0.003
17 | O=C1Nc2ccc(Cl)cc2C(c2ccccc2)=NC1Cc1ccc2ccccc2c1 (stereo not drawn) | 49 | 
18 | O=C1Nc2ccc(Cl)cc2C(c2ccccc2)=N[C@H]1Cc1c[nH]c2ccccc12 | 32 | IC50 [4]: 5.6 µM; ED50 [3]: > 150 mg/kg
19 | O=C1Nc2ccccc2C(c2ccccc2F)=N[C@@H]1Cc1c[nH]c2ccccc12 | 0.5 | IC50 [4]: > 100 µM; ED50 [2]: 41 mg/kg; ED50 [3]: 104 mg/kg
20 | SC1=Nc2ccc(Cl)cc2C(c2ccccc2)=N[C@@H]1Cc1c[nH]c2ccccc12 | 4.5 | 
21 | NC(=O)CN1C(=O)[C@@H](Cc2c[nH]c3ccccc23)N=C(c2ccccc2F)c2ccccc21 | 2.1 | 
22 | O=C1Nc2ccc(Cl)cc2C(c2ccccc2)=N[C@@H]1COCc1ccccc1 | 60 | 
23 | CC1=N[C@H](Cc2c[nH]c3ccccc23)C(=O)Nc2ccccc21 | 48 | IC50 [4]: > 100 µM
24 | O=C1Nc2ccccc2C(c2ccccc2F)=NC1Cc1c[nH]c2ccc(F)cc12 (stereo not drawn) | 1.4 | 
25 | CC(C)CC(NC(=O)OC(C)(C)C)C(=O)N1CC(CC2N=C(c3ccccc3)c3ccccc3NC2=O)c2ccccc21 (stereo not drawn) | 4.7 | 
26 | O=C1Nc2ccccc2C(c2ccccc2)=NC1C[C@@H]1CNc2ccccc21 (stereo partly drawn) | 3.2 | 
27 | O=C1[C@@H](Cc2c[nH]c3ccccc23)N=C(c2ccccc2F)c2ccccc2N1CC1CC1 | 2.2 | 
28 | O=C1Nc2ccccc2C(c2ccccc2)=N[C@@H]1Cc1c[nH]c2ccccc12 | 1.2 | IC50 [4]: > 100 µM; ED50 [3]: > 150 mg/kg
29 | O=C1Nc2ccccc2C(c2ccccc2F)=NC1Cc1c[nH]c2cc(F)ccc12 (stereo not drawn) | 1.3 | 
30 | CC(C)C[C@H]1N=C(c2ccccc2)c2cc(Cl)ccc2NC1=O | 42 | 
